This is a sample that favours compounds with a hit; in the whole collection about 1.1% have one here.
Cneo AK release – Cryptococcus neoformans cell lysis inducers, primary screen, AK release luminescence, single concentration. lysis activity, % at 15 µM. 0.2% of 360,000 active. C. neoformans lysis, adenylate kinase release luminescence, 4 h; normalised: neutral wells 0, clomiphene wells 100;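 active = mean lysis activity across replicates of at least 80%, whatever share of replicates individually reach that level; inactive = mean lysis activity below 80%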
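Test system: log-phase Cryptococcus neoformans yeast cells; Quantity: yeast cell density of 5 × 10^6 cells/mL; Buffer or medium: YPD; Doses: single compound concentration per well; Timing: 4 h at 37 °C static, read 1 h later; Measured by: AK luminescence; Read-out basis: lysis from increased AK signal; Control set: Clomiphene as positive control.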
miR-122 sensor – miR-122 Renilla sensor signal increase in Huh7, primary screen, miR-122 inhibitor project, cell-based, single point, plate reader; Huh7 miR-122 Renilla luciferase sensor, 48 h; neutral wells = 0, positive control = 100; activation (reporter increase), % at 12.5 µM; 0.3% of 340,000 active;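 active = mean replicate activation score at least 90 and every replicate individually at or above 90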;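 note: higher luciferase means less miR-122 activity so hits act as miR-122 inhibitors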
PglD DTNB – C. jejuni PglD acetyltransferase inhibitors, primary screen, biochemical, DTNB colorimetric, single point; inhibition, % at 12.5 µM; 0.098% of 360,000 active; UDP-N-acetylbacillosamine N-acetyltransferase PglD (Campylobacter jejuni); AID 602405, 2012; purified PglD enzyme, DTNB colorimetric CoA detection; in the data active = inhibition above about 16%, passing the limit was not always enough
CAL PDZ FP-1 – untagged CAL PDZ binding inhibitors, primary screen, biochemical, fluorescence polarization, HTS; Golgi-associated PDZ and coiled-coil motif-containing protein (Homo sapiens), Q9HD26; purified CAL PDZ, TMR-peptide fluorescence polarization, 1 h; inhibition, % at 24.9 µM; 0.92% of 300,000 active; AID 602252, 2012;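 active = mean inhibition of at least 30% with at least half of replicates also reaching 30%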;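 note: 0% = DMSO neutral control and 100% = excess unlabeled competitor peptide PRC23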
CAL PDZ FP-2 – CAL PDZ peptide-binding inhibitors, primary screen, biochemical, fluorescence polarization, Cer-tagged CAL PDZ, HTS; Golgi-associated PDZ and coiled-coil motif-containing protein (Homo sapiens), Q9HD26; purified CAL PDZ, TMR-peptide fluorescence polarization, 1 h; inhibition, % at 20 µM; 0.02% of 330,000 active;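 active = highest replicate inhibition of at least 40%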;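 note: plate controls were DMSO neutral control wells for no effect and unlabeled competitor peptide control wells for full effect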
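Material: tagged CAL PDZ domain; buffer or medium: 25 mM sodium phosphate pH 7.4, 150 mM NaCl, TCEP, IgG, Thesit; compound dosing: single point, 20 µM; schedule: 1 h incubation at room temperature before polarization reading; measured by: FP readout, S and P plane fluorescence; read-out basis: percent inhibition from loss of millipolarization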
An asterisk follows results filed as active; · = not tested or not shown; + = active, no number; [ ] = dose if it differs, or a comment.

SMILES	Cneo AK release	miR-122 sensor	PglD DTNB	CAL PDZ FP-1	CAL PDZ FP-2
CCOc1ccccc1C=NNC(=O)C(=O)NN=Cc1ccccc1OCC	-2	4	-4	-4	0
CC1CN(C(=O)c2cc(S(=O)(=O)N3CCCC3)ccc2Cl)CC(C)O1 (stereo unspecified)	-7	·	0	-2	-2
O=C1NC(=O)/C(=C\c2cn(Cc3ccccc3F)c3ccccc23)N1	1	2	-7	59*	0
C/C=C/c1cnc2c(c1)C(=O)N([C@H](C)CO)C[C@H](C)[C@@H](CN(C)S(=O)(=O)c1ccc(C)cc1)O2	8	17[16.7 µM]	0	·	·
CC1CCN(c2ccc(NC(=O)C3CCCN3S(=O)(=O)c3ccc(F)cc3)cc2)CC1 (stereo unspecified)	0	·	-5	-1	-1
O=C(Nc1ccc(Cl)cn1)Nc1ccc(Cl)cn1	·	·	·	47*	-1
COC(=O)C1=C(C)N(Cc2ccccc2)C(=NCc2ccccc2)N[C@H]1c1cccc(F)c1	-3	·	-5	-4	-2
O=C(CSc1nccc(-c2cccs2)n1)Nc1cccc(Cl)c1Cl	·	0	·	51*	0
Cc1noc(C)c1COc1ccc(C(=O)N2CCN(S(=O)(=O)c3ccc(Cl)cc3)CC2)cc1	·	·	·	39*	-1
CCCNC(=O)N1C[C@@H](O)COC[C@@H]2O[C@@H](CC(=O)NCc3ccc(Cl)c(Cl)c3)CC[C@H]21	1	0[16.7 µM]	3	·	·
CC(C)NC(=O)Nc1ccc2c(c1)CC(=O)N([C@@H](C)CO)C[C@@H](C)[C@@H](CN(C)C(=O)Nc1ccc3c(c1)OCO3)O2	-11	0[16.7 µM]	1	·	·
CCNC(=O)NC(=O)c1csc([N+](=O)[O-])c1	·	·	·	41*	-1
O=S(=O)(NCCC1=CCCCC1)c1cccc(Br)c1	·	·	·	-4	-3
CC(C)NC(=O)Nc1ccc2c(c1)CC(=O)N([C@H](C)CO)C[C@H](C)[C@@H](CN(C)C(=O)Nc1ccc3c(c1)OCO3)O2	100*	11[16.7 µM]	5	·	·
Cc1ccc(S(=O)(=O)Nc2ccc3c(c2)C(=O)N([C@@H](C)CO)C[C@H](C)[C@H](CN(C)S(=O)(=O)c2ccc(Cl)cc2)OCCCC[C@@H](C)O3)cc1	103*	10[16.7 µM]	5	·	·
Cc1noc(C)c1S(=O)(=O)N1CCN(S(=O)(=O)c2ccccc2C#N)CC1	0	-4	-1	34*	-2
CC(C)(C)N(C(=O)Cn1nnc(-c2ccc(F)cc2)n1)C(C(=O)NC1CCCC1)c1ccncc1 (stereo unspecified)	·	-6	·	36*	-1
CC(Cl)C(=O)N1c2ccccc2CCc2ccccc21 (stereo unspecified)	1	-5	3	-4	0
Fc1ccc(-n2nnc(-c3nccs3)n2)cc1	-4	136*	-1	-3	-1
COCC(=O)N(C)C[C@H]1Oc2ncc(C#CCC3CCCC3)cc2C(=O)N([C@H](C)CO)C[C@H]1C	-1	2[16.7 µM]	2	·	·
O=C(C[C@@H]1CC[C@H]2NC[C@@H](O)COC[C@@H]2O1)N1CCc2ccccc2C1	-3	-3[16.7 µM]	1	·	·
COCCNC(=O)C[C@@H]1C[C@H]2c3cc(NC(=O)C4CCC4)ccc3O[C@H]2[C@@H](CO)O1	84*	14[16.7 µM]	1	·	·
Cc1noc(C)c1S(=O)(=O)Nc1cccc2c1O[C@H](CN(C)CC1CCCCC1)[C@H](C)CN([C@H](C)CO)C2=O	3	12[16.7 µM]	3	·	·
CO[C@H]1CN(C)C(=O)c2cc(NS(=O)(=O)c3ccc(C)cc3)ccc2OC[C@@H](C)N(C(=O)NC(C)C)C[C@H]1C	-2	·	-1	·	·
C[C@@H]1CN([C@@H](C)CO)C(=O)c2cccc(NC(=O)c3ccc(-c4nccs4)cc3)c2O[C@@H]1CN(C)C(=O)Nc1ccc2c(c1)OCO2	3	4[16.7 µM]	4	·	·
SMILES	Cneo AK release	miR-122 sensor	PglD DTNB	CAL PDZ FP-1	CAL PDZ FP-2
CCc1ccc(/C(C)=N/NC(=O)c2ccc(-n3cnnn3)cc2)cc1	0	4	-2	-2	-1
O=C(NCCN1CCCCC1)[C@@H]1N[C@@H]2c3ccc(-c4ccncc4)c(=O)n3C[C@@H]2[C@H]1CO	103*	35[16.7 µM]	2	·	·
CCC(=O)Nc1ccc2c(c1)C(=O)N(C)C[C@@H](OC)[C@@H](C)CN[C@H](C)CO2	-4	7[16.7 µM]	-5	·	·
O=C(CC1Nc2ccccc2NC1=O)NC1CCCCC1 (stereo unspecified)	-1	9	6	0	-1
COc1cccc(S(=O)(=O)N(C)C[C@@H]2Oc3ncc(Br)cc3C(=O)N([C@H](C)CO)C[C@@H]2C)c1	-13	·	-11	·	·
CCCCOc1ccc(NC(=O)Nc2nnc(C)s2)cc1	0	21	-6	60*	0
COc1cc(NS(=O)(=O)c2cccc3nsnc23)cc(OC)c1	0	58	1	-1	-1
O=C(c1cc(Br)ccc1Cl)N1CCN(c2ccccn2)CC1	135*	1	4	2	22
CN(C)CCCN(C(=O)c1ccc(S(=O)(=O)N(C)Cc2ccccc2)cc1)c1nc2cc3c(cc2s1)OCO3	-1	2	2	42*	-1
C[C@@H]1CN([C@@H](C)CO)C(=O)c2cc(NC(=O)C3CC3)ccc2O[C@H]1CN(C)CC1CCCCC1	100*	27[16.7 µM]	-3	·	·
CCOc1ccccc1NC(=O)c1ccc(Cl)c(NC(=O)CC(c2ccccc2)c2ccccc2)c1	0	-5	-6	-1	-3
CCCNC(=O)N1C[C@@H]2[C@H](c3ccccc31)[C@@H](CO)N2C(=O)CN1CCOCC1	0	7[16.7 µM]	0	·	·
COc1ccc(C)cc1-n1c(=O)c2ccccc2c2ccccc2c1=O	·	·	·	+	-1
Fc1ccc(NC(=S)Nc2ccc(F)c(Cl)c2)cc1Cl	-16	10	4	-6	-2
Cc1ccc(S(=O)(=O)Nc2ccccc2-c2ccccc2)cc1	-2	161*	4	0	-3
Cc1noc(C)c1C(=O)OCC(=O)NCCc1ccccc1	0	·	4	84*	-1
COCCN(C(=O)CSc1nnc(-c2ccccc2F)n1C)c1c(N)n(Cc2ccccc2)c(=O)[nH]c1=O	3	-10	-3	45*	-1
CC(=O)n1nc(-c2ccncc2)nc1SCC(=O)Nc1cccc(Cl)c1	0	2	-2	45*	-2
CCS(=O)(=O)N1CCCCN2[C@H](CO)[C@@H](c3ccc(-c4ccc(C#N)cc4)cc3)[C@@H]2C1	88*	10[16.7 µM]	-3	·	·
CCc1ccc(NS(=O)(=O)c2cc(OC)ccc2OC)cc1	·	140*	·	-3	-1
CN(CC(=O)Nc1ccc(F)c(F)c1F)C(=O)C1(c2ccccc2)CC1	-1	0	-3	·	·

Source: PubChem BioAssay
